Tests used:
Thromboxane A2 receptor [1] = target: T1, Thromboxane A2 receptor (Homo sapiens, UniProt P21731)
T1 sequence (P21731 whole entry): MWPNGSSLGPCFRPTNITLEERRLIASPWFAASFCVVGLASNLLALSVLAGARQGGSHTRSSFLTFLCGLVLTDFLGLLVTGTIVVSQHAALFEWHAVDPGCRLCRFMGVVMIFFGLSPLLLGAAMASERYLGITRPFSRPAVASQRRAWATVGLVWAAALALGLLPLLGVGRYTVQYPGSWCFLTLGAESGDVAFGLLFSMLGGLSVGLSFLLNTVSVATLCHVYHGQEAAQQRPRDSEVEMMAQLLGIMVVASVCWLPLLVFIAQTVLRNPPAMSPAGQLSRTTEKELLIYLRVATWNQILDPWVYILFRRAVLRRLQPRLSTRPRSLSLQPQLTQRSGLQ

Thromboxane A2 receptor [2] = target: T2, Thromboxane A2 receptor (Mus musculus, UniProt P30987); test: Antagonist activity at mouse prostanoid TP receptor expressed in QBI-HEK 293A cells assessed as inhibition of […]-induced increase in inositol monophosphate after 1 hr by time-resolved fluorescence assay; type: functional, cell-based, HEK293
T2 sequence (P30987 whole entry): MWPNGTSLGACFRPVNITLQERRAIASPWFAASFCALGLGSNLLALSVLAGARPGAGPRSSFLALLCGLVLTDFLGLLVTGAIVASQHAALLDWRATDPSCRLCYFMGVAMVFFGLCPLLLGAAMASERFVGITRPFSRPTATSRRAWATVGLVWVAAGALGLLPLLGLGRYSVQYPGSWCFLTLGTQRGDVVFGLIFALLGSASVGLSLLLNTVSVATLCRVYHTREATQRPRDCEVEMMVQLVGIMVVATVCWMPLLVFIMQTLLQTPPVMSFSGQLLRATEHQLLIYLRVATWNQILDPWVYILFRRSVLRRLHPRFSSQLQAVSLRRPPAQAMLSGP
In short: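 QBI-HEK 293A cells stably transfected with human or mouse TP receptor cDNA, seeded at 10 000 cells/well and grown 16 h at 37 °C. Cells were preincubated 15 min at 37 °C with antagonist at varying concentrations in Hepes-buffered saline containing 50 mM LiCl, pH 7.4. I-BOP was then added at 1.6 nM for 1 h. IP1 was measured by HTRF (Tb anti-IP1 cryptate/D2-IP1, 1 h at 25 °C) as the 665/620 nm ratio.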

Thromboxane A2 receptor [3] = target: T1, Thromboxane A2 receptor; test: Displacement of [3H]SQ-29548 from human prostanoid TP receptor expressed in QBI-HEK 293A cells after 2 hrs by scintillation proximity assay; type: cell-based, HEK293
Thromboxane A2 receptor [4] = target: T2, Thromboxane A2 receptor; test: Displacement of [3H]SQ-29548 from mouse prostanoid TP receptor expressed in QBI-HEK 293A cells after 2 hrs by scintillation proximity assay; type: cell-based, HEK293
In short: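 Membranes from QBI-HEK 293A cells stably expressing mouse TP receptor. Cells were harvested in PBS/1 mM EDTA, homogenized in 20 mM Hepes/1 mM EGTA/0.5 mM DTT with protease inhibitors, spun at 1000g and then 21 000 rpm, and the pellet resuspended in Hepes/EGTA/100 mM NaCl. Antagonist at 10 concentrations, 62.5 μg membrane, 100 μg PVT-WGA SPA beads and 20 nM [3H]SQ29,548 in 50 mM Tris, 4 mM CaCl2, 0.1% ascorbate, pH 7.5, 2 h at 25 °C.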

[5] = Dissociation constant, pKa of the compound by pH metric method; type: physicochemical
[6] = Lipophilicity, log D of the compound at pH 7.4 by pH metric method; type: physicochemical; details: buffer
[7] = Octanol-phosphate buffer partition coefficient, log P of the compound by pH metric method; type: physicochemical
[8] = Solubility of the compound in acetonitrile at 10 uM after 2 hrs by spectrophotometry; type: physicochemical

Compound: O=S(=O)(NCCc1cccc(CCCO)c1)c1ccc(Cl)cc1
- IC50 (Thromboxane A2 receptor [1]): 15.1 µM
- IC50 (Thromboxane A2 receptor [2]): 1.63 µM
- Kd (Thromboxane A2 receptor [3]): > 10 µM
- Kd (Thromboxane A2 receptor [4]): 10 µM

Compound: O=C1C=C(O)CC1
- pKa [5]: 4.2

Compound: CC1=C(O)CCC1=O
- pKa [5]: 4.47

Compound: O=C1C=C(O)CC1Cc1ccc(Br)cc1 (centres undefined)
- logD [6]: -0.42
- logP [7]: 3.02
- solubility [8]: soluble
- pKa [5]: 3.96

Compound: CC1=C(O)CC(Cc2ccc(Br)cc2)C1=O (centres undefined)
- logD [6]: 0.11
- logP [7]: 3.28
- solubility [8]: soluble
- pKa [5]: 4.24

Compound: O=C1CCC(O)=C1Cc1ccc(Br)cc1
- logD [6]: -0.19
- logP [7]: 3.01
- solubility [8]: soluble
- pKa [5]: 4.2

Compound: O=C(O)CCc1ccc(Br)cc1
- logD [6]: 0.01
- logP [7]: 3
- solubility [8]: soluble
- pKa [5]: 4.33

Compound: Brc1ccc(Cc2nn[nH]n2)cc1
- logD [6]: -0.42
- logP [7]: 2.21
- solubility [8]: soluble
- pKa [5]: 4.62

Compound: O=S(=O)(NCCc1cccc(CCc2nnn[nH]2)c1)c1ccc(Cl)cc1
- IC50 (Thromboxane A2 receptor [1]): 0.064 µM
- IC50 (Thromboxane A2 receptor [2]): 0.008 µM
- Kd (Thromboxane A2 receptor [3]): 0.331 µM
- Kd (Thromboxane A2 receptor [4]): 0.019 µM

Compound: O=c1c(O)c(NCc2cccc(CCNS(=O)(=O)c3ccc(Cl)cc3)c2)c1=O
- IC50 (Thromboxane A2 receptor [1]): 0.377 µM
- IC50 (Thromboxane A2 receptor [2]): 0.091 µM
- Kd (Thromboxane A2 receptor [3]): 0.359 µM
- Kd (Thromboxane A2 receptor [4]): 0.017 µM

Compound: O=C1CCC(O)=C1Cc1cccc(CCNS(=O)(=O)c2ccc(Cl)cc2)c1
- IC50 (Thromboxane A2 receptor [1]): > 10 µM
- Kd (Thromboxane A2 receptor [3]): 11.4 µM
- Kd (Thromboxane A2 receptor [4]): 1.2 µM

Compound: O=C1CCC(O)=C1CCc1cccc(CCNS(=O)(=O)c2ccc(Cl)cc2)c1
- IC50 (Thromboxane A2 receptor [1]): > 10 µM

Compound: O=C1C=C(O)C(Cc2cccc(CCNS(=O)(=O)c3ccc(Cl)cc3)c2)C1 (centres undefined)
- Kd (Thromboxane A2 receptor [3]): 0.203 µM
- Kd (Thromboxane A2 receptor [4]): 0.011 µM

Compound: CC1=C(O)C(Cc2cccc(CCNS(=O)(=O)c3ccc(Cl)cc3)c2)CC1=O (centres undefined)
- Kd (Thromboxane A2 receptor [3]): 0.328 µM
- Kd (Thromboxane A2 receptor [4]): 0.026 µM

Compound: CC1=C(OCC(C)C)CC(Cc2cccc(CCNS(=O)(=O)c3ccc(Cl)cc3)c2)C1=O (centres undefined)
- IC50 (Thromboxane A2 receptor [1]): > 10 µM

Compound: O=C(O)CCc1cccc(CCNS(=O)(=O)c2ccc(Cl)cc2)c1
- Kd (Thromboxane A2 receptor [4]): 0.026 µM

— ChEMBL document CHEMBL1828569, “Cyclopentane-1,3-dione: a novel isostere for the carboxylic acid functional group. Application to the design of potent thromboxane (A2) receptor antagonists” (J Med Chem, 2011)
